From ChEMBL document CHEMBL1152649, “Synthesis, cytotoxicity and human telomerase inhibition activities of a series of 1,2-heteroannelated anthraquinones and anthra[1,2-d]imidazole-6,11-dione homologues” (2009)

Assays:
[1] = target: Telomerase reverse transcriptase (Homo sapiens) (UniProt O14746); experiment: Inhibition of TERT in human H1299 cells assessed as residual transcriptional activity at 100 uM after 24 hrs by SEAP reporter gene assay; values are per cent of control
786-0 = experiment: Antiproliferative activity against human 786-0 cells assessed as cell growth at 10 uM; format: functional; settings: read-out: Activity
Summary of the method: (§1)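 NCI 60 cell line panel, single-dose screen (10^-5 M) run by the developmental therapeutics program protocol. Results are given as growth percent of treated cells relative to untreated control cells for each line.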

COLO 205 = experiment: Antiproliferative activity against human COLO205 cells assessed as cell growth at 10 uM; format: functional; settings: read-out: Activity
Summary of the method: as §1

SNB-75 = experiment: Antiproliferative activity against human SNB75 cells assessed as cell growth at 10 uM; format: functional; settings: read-out: Activity
Summary of the method: (§2)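 NCI 60 cell line panel, single dose (10^-5 M), run per the Developmental Therapeutics Program protocol (one dose mean graph). Each result is the growth percentage of treated cells relative to untreated control cells.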

A498 = experiment: Antiproliferative activity against human A498 cells assessed as cell growth at 10 uM; format: functional; settings: read-out: Activity
Summary of the method: as §1

PC-3 = experiment: Antiproliferative activity against human PC3 cells assessed as cell growth at 10 uM; format: functional; settings: read-out: Activity
Summary of the method: as §1

DU-145 = experiment: Antiproliferative activity against human DU145 cells assessed as cell growth at 10 uM; format: functional; settings: read-out: Activity
Summary of the method: as §1

HCT-116 = experiment: Antiproliferative activity against human HCT116 cells assessed as cell growth at 10 uM; format: functional; settings: read-out: Activity
Summary of the method: as §1

Malme-3M = experiment: Antiproliferative activity against human MALME-3M cells assessed as cell growth at 10 uM; format: functional; settings: read-out: Activity
Summary of the method: as §1

M14 = experiment: Antiproliferative activity against human M14 cells assessed as cell growth at 10 uM; format: functional; settings: read-out: Activity
Summary of the method: as §1

EKVX = experiment: Antiproliferative activity against human EKVX cells assessed as cell growth at 10 uM; format: functional; settings: read-out: Activity
Summary of the method: as §1

UACC-62 = experiment: Antiproliferative activity against human UACC62 cells assessed as cell growth at 10 uM; format: functional; settings: read-out: Activity
Summary of the method: as §2

HOP-62 = experiment: Antiproliferative activity against human HOP62 cells assessed as cell growth at 10 uM; format: functional; settings: read-out: Activity
Summary of the method: as §1

[2] = Cytotoxicity against human H1299 cells at 100 uM after 48 hrs by MTT assay; format: functional; settings: NCI-H1299, 48 h
Summary of the method: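 H1299 non-small cell lung cancer cells were grown in RPMI 1640 with 10% FBS, penicillin and streptomycin at 37 °C under 5% CO2. About 2 × 10³ cells per well were seeded and left 24 h. Compounds were dissolved fresh in DMSO, diluted into complete medium and applied for 48 h. MTT was then added for 4 h at 37 °C, followed by lysis buffer (20% SDS, 50% DMF) for 16 h, and absorbance was read at 550 nm.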

A549 = experiment: Antiproliferative activity against human A549 cells assessed as cell growth at 10 uM; format: functional; settings: read-out: Activity
Summary of the method: as §1

HOP-92 = experiment: Antiproliferative activity against human HOP92 cells assessed as cell growth at 10 uM; format: functional; settings: read-out: Activity
Summary of the method: as §1

SK-MEL-2 = experiment: Antiproliferative activity against human SK-MEL-2 cells assessed as cell growth at 10 uM; format: functional; settings: read-out: Activity
Summary of the method: as §1

[3] = Antiproliferative activity against human Hs 578T cells assessed as cell growth at 10 uM; format: functional; settings: read-out: Activity
Summary of the method: as §1

SF-539 = experiment: Antiproliferative activity against human SF539 cells assessed as cell growth at 10 uM; format: functional; settings: read-out: Activity
Summary of the method: as §1

TK-10 = experiment: Antiproliferative activity against human TK10 cells assessed as cell growth at 10 uM; format: functional; settings: read-out: Activity
Summary of the method: as §2

OVCAR-3 = experiment: Antiproliferative activity against human OVCAR-3 cells assessed as cell growth at 10 uM; format: functional; settings: read-out: Activity
Summary of the method: as §1

T47D = experiment: Antiproliferative activity against human T47D cells assessed as cell growth at 10 uM; format: functional; settings: read-out: Activity
Summary of the method: as §2

HT-29 = experiment: Antiproliferative activity against human HT-29 cells assessed as cell growth at 10 uM; format: functional; settings: read-out: Activity
Summary of the method: as §1

SK-MEL-5 = experiment: Antiproliferative activity against human SK-MEL-5 cells assessed as cell growth at 10 uM; format: functional; settings: read-out: Activity
Summary of the method: as §1

NCI-H226 = experiment: Antiproliferative activity against human NCI-H226 cells assessed as cell growth at 10 uM; format: functional; settings: read-out: Activity
Summary of the method: as §1

SW-620 = experiment: Antiproliferative activity against human SW620 cells assessed as cell growth at 10 uM; format: functional; settings: read-out: Activity
Summary of the method: as §2

CAKI-1 = experiment: Antiproliferative activity against human Caki1 cells assessed as cell growth at 10 uM; format: functional; settings: read-out: Activity
Summary of the method: as §1

CCRF-CEM = experiment: Antiproliferative activity against human CCRF-CEM cells assessed as cell growth at 10 uM; format: functional; settings: read-out: Activity
Summary of the method: as §1

UACC-257 = experiment: Antiproliferative activity against human UACC257 cells assessed as cell growth at 10 uM; format: functional; settings: read-out: Activity
Summary of the method: as §2

OVCAR-5 = experiment: Antiproliferative activity against human OVCAR5 cells assessed as cell growth at 10 uM; format: functional; settings: read-out: Activity
Summary of the method: as §1

K562 = experiment: Antiproliferative activity against human K562 cells assessed as cell growth at 10 uM; format: functional; settings: read-out: Activity
Summary of the method: as §1

SF-268 = experiment: Antiproliferative activity against human SF268 cells assessed as cell growth at 10 uM; format: functional; settings: read-out: Activity
Summary of the method: as §1

OVCAR-8 = experiment: Antiproliferative activity against human OVCAR8 cells assessed as cell growth at 10 uM; format: functional; settings: read-out: Activity
Summary of the method: as §1

UO-31 = experiment: Antiproliferative activity against human UO31 cells assessed as cell growth at 10 uM; format: functional; settings: read-out: Activity
Summary of the method: as §2

NCI-H322M = experiment: Antiproliferative activity against human NCI-H322M cells assessed as cell growth at 10 uM; format: functional; settings: read-out: Activity
Summary of the method: as §1

LOX IMVI = experiment: Antiproliferative activity against human LOXIMVI cells assessed as cell growth at 10 uM; format: functional; settings: read-out: Activity
Summary of the method: as §1

HCT-15 = experiment: Antiproliferative activity against human HCT15 cells assessed as cell growth at 10 uM; format: functional; settings: read-out: Activity
Summary of the method: as §1

SNB-19 = experiment: Antiproliferative activity against human SNB19 cells assessed as cell growth at 10 uM; format: functional; settings: read-out: Activity
Summary of the method: as §1

OVCAR-4 = experiment: Antiproliferative activity against human OVCAR4 cells assessed as cell growth at 10 uM; format: functional; settings: read-out: Activity
Summary of the method: as §1

SN12C = experiment: Antiproliferative activity against human SN12C cells assessed as cell growth at 10 uM; format: functional; settings: read-out: Activity
Summary of the method: as §1

[4] = target: Telomerase reverse transcriptase (Homo sapiens) (UniProt O14746); experiment: Inhibition of TERT in human H1299 cells assessed as residual transcriptional activity at 10 uM after 24 hrs by SEAP reporter gene assay; values are per cent of control
SK-MEL-28 = experiment: Antiproliferative activity against human SK-MEL-28 cells assessed as cell growth at 10 uM; format: functional; settings: read-out: Activity
Summary of the method: as §1

HCC 2998 = experiment: Antiproliferative activity against human HCC2998 cells assessed as cell growth at 10 uM; format: functional; settings: read-out: Activity
Summary of the method: as §1

KM12 = experiment: Antiproliferative activity against human KM12 cells assessed as cell growth at 10 uM; format: functional; settings: read-out: Activity
Summary of the method: as §1

ACHN = experiment: Antiproliferative activity against human ACHN cells assessed as cell growth at 10 uM; format: functional; settings: read-out: Activity
Summary of the method: as §1

NCI-H460 = experiment: Antiproliferative activity against human NCI-H460 cells assessed as cell growth at 10 uM; format: functional; settings: read-out: Activity
Summary of the method: as §1

NCI-H23 = experiment: Antiproliferative activity against human NCI-H23 cells assessed as cell growth at 10 uM; format: functional; settings: read-out: Activity
Summary of the method: as §1

SR = experiment: Antiproliferative activity against human SR cells assessed as cell growth at 10 uM; format: functional; settings: read-out: Activity
Summary of the method: as §2

Chain of Telomerase reverse transcriptase (Homo sapiens) (O14746 whole entry): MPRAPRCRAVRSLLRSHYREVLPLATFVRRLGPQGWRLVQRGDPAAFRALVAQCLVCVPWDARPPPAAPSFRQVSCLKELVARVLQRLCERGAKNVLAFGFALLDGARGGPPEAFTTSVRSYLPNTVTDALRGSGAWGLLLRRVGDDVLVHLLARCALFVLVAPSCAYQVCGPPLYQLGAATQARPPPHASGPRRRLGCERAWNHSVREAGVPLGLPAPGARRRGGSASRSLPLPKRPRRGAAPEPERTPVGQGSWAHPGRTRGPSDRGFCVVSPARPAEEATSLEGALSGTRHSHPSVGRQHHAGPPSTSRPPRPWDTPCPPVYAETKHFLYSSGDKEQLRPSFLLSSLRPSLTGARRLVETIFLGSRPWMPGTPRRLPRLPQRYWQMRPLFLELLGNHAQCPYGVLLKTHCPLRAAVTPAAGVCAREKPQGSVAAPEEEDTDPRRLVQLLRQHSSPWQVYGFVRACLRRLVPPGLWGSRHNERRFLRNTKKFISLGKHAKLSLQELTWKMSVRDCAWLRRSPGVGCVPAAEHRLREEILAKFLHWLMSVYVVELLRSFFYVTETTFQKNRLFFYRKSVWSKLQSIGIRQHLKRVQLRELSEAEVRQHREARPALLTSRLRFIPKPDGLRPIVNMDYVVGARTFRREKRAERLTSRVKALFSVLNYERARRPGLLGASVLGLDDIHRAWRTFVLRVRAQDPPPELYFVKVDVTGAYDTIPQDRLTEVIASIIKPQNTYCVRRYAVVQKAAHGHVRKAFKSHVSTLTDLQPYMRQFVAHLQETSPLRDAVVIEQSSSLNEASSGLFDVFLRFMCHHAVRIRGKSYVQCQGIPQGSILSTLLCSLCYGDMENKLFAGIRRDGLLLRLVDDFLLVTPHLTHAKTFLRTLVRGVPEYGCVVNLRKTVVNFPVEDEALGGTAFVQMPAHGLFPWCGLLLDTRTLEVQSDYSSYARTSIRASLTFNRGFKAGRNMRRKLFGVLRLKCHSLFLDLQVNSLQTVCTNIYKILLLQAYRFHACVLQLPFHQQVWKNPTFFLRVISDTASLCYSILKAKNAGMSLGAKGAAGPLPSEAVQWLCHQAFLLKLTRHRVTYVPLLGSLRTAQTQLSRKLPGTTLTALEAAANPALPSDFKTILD

## CN(C)c1ccc(-c2nc3ccc4c(c3[nH]2)C(=O)c2ccccc2C4=O)cc1
[1]
  residual activity: 21%
786-0
  growth at 10 µM: 109%
COLO 205
  growth at 10 µM: 208%
SNB-75
  growth at 10 µM: 93.1%
A498
  growth at 10 µM: 86.1%
PC-3
  growth at 10 µM: 82.4%
DU-145
  growth at 10 µM: 99.9%
HCT-116
  growth at 10 µM: 100%
Malme-3M
  growth at 10 µM: 110%
M14
  growth at 10 µM: 113%
EKVX
  growth at 10 µM: 91.9%
UACC-62
  growth at 10 µM: 85.8%
HOP-62
  growth at 10 µM: 102%
[2]
  viability at 100 µM: 22%
A549
  growth at 10 µM: 113%
HOP-92
  growth at 10 µM: 89.9%
SK-MEL-2
  growth at 10 µM: 73.2%
[3]
  growth at 10 µM: 109%
SF-539
  growth at 10 µM: 111%
TK-10
  growth at 10 µM: 116%
OVCAR-3
  growth at 10 µM: 111%
T47D
  growth at 10 µM: 119%
HT-29
  growth at 10 µM: 105%
SK-MEL-5
  growth at 10 µM: 93.8%
NCI-H226
  growth at 10 µM: 89.3%
SW-620
  growth at 10 µM: 103%
CAKI-1
  growth at 10 µM: 108%
CCRF-CEM
  growth at 10 µM: 63.9%
UACC-257
  growth at 10 µM: 103%
OVCAR-5
  growth at 10 µM: 117%
K562
  growth at 10 µM: 96.1%
SF-268
  growth at 10 µM: 95.4%
OVCAR-8
  growth at 10 µM: 111%
UO-31
  growth at 10 µM: 75.5%
NCI-H322M
  growth at 10 µM: 94.8%
LOX IMVI
  growth at 10 µM: 90.5%
HCT-15
  growth at 10 µM: 107%
SNB-19
  growth at 10 µM: 127%
OVCAR-4
  growth at 10 µM: 98.3%
SN12C
  growth at 10 µM: 94.5%
[4]
  residual activity: 73%
SK-MEL-28
  growth at 10 µM: 96.8%
HCC 2998
  growth at 10 µM: 109%
KM12
  growth at 10 µM: 98%
ACHN
  growth at 10 µM: 96.2%
NCI-H460
  growth at 10 µM: 101%
NCI-H23
  growth at 10 µM: 93.8%
SR
  growth at 10 µM: 118%
